These results are taken from ChEMBL document CHEMBL4513216, “Probing the Open Global Health Chemical Diversity Library for Multistage-Active Starting Points for Next-Generation Antimalarials” (ACS Infect Dis, 2020).

Molecules are shown by their SMILES.

This data set in a line: Toxicity liver stage against HepG2, at 10uM. The data set is classed as cell-based. The arrangement: test concentration 10 uM, cell line HepG2-A16-CD81EGFP. Conditions: human, HepG2-A16-CD81EGFP cells; read-out: INHIBITION
The method, boiled down:
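Uninfected HepG2-A16-CD81EGFP cells, 3 × 10^3 per well, 1536-well, plated on prespotted compound at 10 μM final, parasite-free screening media added to match infected plates; puromycin 10 μM positive, DMSO 0.5% negative; run in parallel with 48 h PbLuc assay at 37 °C, 5% CO2; viability by CellTiter-Glo luminescence, normalized to controls.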
On to `COCCn1cnnc1CCn1ccnc1-c1ccccc1Cl`, for which the cytotoxicity at 10 µM was -8.25%.

On to `COCCC(=O)NCc1ccc(-c2ccccc2C(=O)O)cn1`, for which the cytotoxicity at 10 µM was found to be 1.92%.

Take `CCC(=O)N1Cc2nccn2CC(CN(C)Cc2cccnc2)C1` (stereo unspecified): the cytotoxicity at 10 µM is 3.55%.

Consider `Cc1csc(NC(=O)C2CCN(Cc3cccc4c3OCCO4)CC2)n1`, for which the cytotoxicity at 10 µM was -17.9%.

For the compound `COc1cccc(F)c1C(C)NC(=O)NCc1ccnc(C)n1` (stereo unspecified), the cytotoxicity at 10 µM was -10.9%.

Turning to `CC(=O)N(Cc1ncc(C)o1)C1CCN(Cc2ccccc2C#N)C1` (stereo unspecified), the cytotoxicity at 10 µM is -15.5%.

On to `O=C(NCc1cc2n(n1)CCCNC2)C1(c2ccccc2)CCCCC1`, for which the cytotoxicity at 10 µM was -10.6%.

With `CNC(=O)[C@H]1C[C@@H]2CN(S(=O)(=O)c3ccc(OC)cc3)C[C@@H]2N1C`, the cytotoxicity at 10 µM is -3.9%.

In the case of `Cc1nc(CNC(=O)NCc2cccnc2N(C)C)cs1`, the cytotoxicity at 10 µM was -2.15%.

Take `COc1cccc(N2C(=O)CC3(CCNCC3)C2=O)c1`: the cytotoxicity at 10 µM was 2.67%.

Consider `CCCC(C)C(=O)NCc1cn2cc(Br)ccc2n1` (stereo unspecified), for which the cytotoxicity at 10 µM is -6.6%.

Take `CCn1c(C)nnc1SCCNc1cc(OC)ncn1`: the cytotoxicity at 10 µM was found to be 5.87%.

In the case of `CC1Cc2ccccc2N1Cc1occc1C(=O)OCC(N)=O` (stereo unspecified), the cytotoxicity at 10 µM was -9.18%.

With `Cc1nc2ccc(C(=O)N3CCN(CCO)[C@@H]4CS(=O)(=O)C[C@@H]43)cc2o1`, the cytotoxicity at 10 µM was -1.32%.

In the case of `CCCn1ccnc1CN1CCCC(O)(CN2CCCC2)C1` (stereo unspecified), the cytotoxicity at 10 µM was -2.69%.

For `Cc1ccc(C(CNC(=O)NCc2cc[nH]n2)N2CCOCC2)o1` (stereo unspecified), the cytotoxicity at 10 µM was -8.78%.

Turning to `COc1ccc(OCC(=O)n2nc(C)c(C)c2C)cc1`, the cytotoxicity at 10 µM is -6.32%.

For `Cc1nc(N2CCCC2)nc(N2CCC(O)(C(=O)O)CC2)c1C`, the cytotoxicity at 10 µM is -5.62%.

`CCn1nc(C)cc1S(=O)(=O)N1CCC2(CC(=O)NC2=O)C1` (stereo unspecified): the cytotoxicity at 10 µM was 0.0942%.

In the case of `Cc1cc(NC(=O)NCCc2cccs2)n(C)n1`, the cytotoxicity at 10 µM came out at 14.8%.

Turning to `O=C(c1cocn1)N1CCC2(CC1)CC(OCC1CC1)CO2` (stereo unspecified), the cytotoxicity at 10 µM was found to be 10%.

For `O=C(NCC1CCCCO1)c1ccc(-c2cccs2)[nH]c1=O` (stereo unspecified), the cytotoxicity at 10 µM is -7.03%.

Regarding `COCC(=O)N1CCC(C(=O)c2cc(C)cnc2N)CC1`, the cytotoxicity at 10 µM was found to be 0.353%.

On to `O=C1NCCc2c1sc1ccc(C(=O)N3CC[C@H](CO)[C@H](O)C3)cc21`, for which the cytotoxicity at 10 µM was -1.7%.

With `Cc1cc(N2CCCC(c3n[nH]c4ncccc34)C2)ncn1` (stereo unspecified), the cytotoxicity at 10 µM was -3.22%.

Regarding `COc1cc(F)ccc1N1CCN(Cc2nnc(C3CC3)o2)CC1`, the cytotoxicity at 10 µM came out at 14.8%.

On to `Cn1ccnc1C(O)(CCNCc1ccc(Cl)o1)C(F)(F)F` (stereo unspecified), for which the cytotoxicity at 10 µM worked out at 4.91%.

With `O=C(c1cccnc1N1CCOCC1)N1CCCC(n2ccnc2)C1` (stereo unspecified), the cytotoxicity at 10 µM is -3.56%.

With `Cc1nn(C)c(Cl)c1S(=O)(=O)N(C)C`, the cytotoxicity at 10 µM worked out at 3.66%.

On to `Cc1ccc(CN(C)C(=O)CCn2c(=O)n(C)c3ccccc32)o1`, for which the cytotoxicity at 10 µM is 4%.

Consider `COc1cc(-c2nc3c([nH]2)CCCNC3=O)ccc1O`, for which the cytotoxicity at 10 µM is 16.9%.

Turning to `CCOCc1nc(N2CCOCC2)sc1C(=O)NCCCc1ccco1`, the cytotoxicity at 10 µM was -87.3%.

Take `CS(=O)(=O)NC[C@@H]1OC[C@H]2CN(C(=O)c3cnccn3)CC[C@H]21`: the cytotoxicity at 10 µM was 2.98%.

For the compound `Cn1c(C2CC2)nc2c1CCN(CC(=O)Nc1nncs1)C2`, the cytotoxicity at 10 µM was -6.44%.

Turning to `CCN1CCC2(CN(C(=O)N(C)C)CC23CCNCC3)C1=O` (stereo unspecified), the cytotoxicity at 10 µM was 4.29%.

Turning to `CCCC(C#N)NC(=O)CCCOc1cccc(F)c1` (stereo unspecified), the cytotoxicity at 10 µM was -44.1%.

On to `CN(C)c1cc(C2CCCN(S(=O)(=O)C3CCCC3)C2)ccn1` (stereo unspecified), for which the cytotoxicity at 10 µM is -20.8%.

`CN1CCN(C[C@@H]2OC[C@H]3CN(CCc4ccccc4)CC[C@H]32)CC1`: the cytotoxicity at 10 µM was 8.84%.

For the compound `Cc1cc(C)cc(-c2cc(C3CCOC3)c(C#N)c(N)n2)c1` (stereo unspecified), the cytotoxicity at 10 µM was 1.44%.

As to `O=C(NCC1CCCO1)C1CCN(Cc2nc(C3CC3)no2)CC1` (stereo unspecified), the cytotoxicity at 10 µM amounted to 1.11%.

For the compound `CC(C)C(=O)N1CCN(C(=O)c2cc(Cl)no2)[C@H]2CS(=O)(=O)C[C@H]21`, the cytotoxicity at 10 µM came out at 8.48%.

For `COC(=O)c1ccc(N2CCN(CCC(=O)NC(N)=O)C(C)C2)cc1` (stereo unspecified), the cytotoxicity at 10 µM was -6.39%.

In the case of `O=C(c1cscn1)N1CCc2ncnc(-c3ccncc3)c2CC1`, the cytotoxicity at 10 µM was -4.71%.

`Cc1c(CN2CC[C@@H](N3CCC(O)CC3)[C@H](O)C2)[nH]c2ccc(Cl)cc12`: the cytotoxicity at 10 µM is -3.96%.

In the case of `Cn1cnnc1CNC(=O)CCCOc1ccccc1Cl`, the cytotoxicity at 10 µM turned out to be 3.28%.

For `CC(CCO)Nc1cccc(C(F)(F)F)n1` (stereo unspecified), the cytotoxicity at 10 µM is -2.8%.

For the compound `O=C1Nc2ccccc2/C1=C1\CCCCN1`, the cytotoxicity at 10 µM stood at 4.95%.

For the compound `O=C1CCC(=O)N1CCOc1nc(-c2ccccc2Cl)no1`, the cytotoxicity at 10 µM was 6.97%.

Turning to `CCc1ncc(CN2CCCC3(CCC(=O)N(CCC(C)C)C3)C2)cn1` (stereo unspecified), the cytotoxicity at 10 µM was -7.66%.

For `O=C(Nc1nccs1)C1CCN(Cc2cccc3c2OCCO3)CC1`, the cytotoxicity at 10 µM was -1.95%.

With `COc1ccc(C2=Nn3c(CCCN)nnc3-c3ccccc3C2)cc1`, the cytotoxicity at 10 µM worked out at 3.07%.

On to `Cc1cc(C)nc(Nc2cc(C)nc(C3CCN(C(C)C)C3)n2)n1` (stereo unspecified), for which the cytotoxicity at 10 µM turned out to be 3.06%.

As to `CCc1ccc(S(=O)(=O)N2CC3(COC(C)(C)OC3)C2)s1`, the cytotoxicity at 10 µM is 5.76%.

As for `Cn1cc(C2CC(=O)NC23CCN(C(=O)Cc2ccccn2)CC3)cn1` (stereo unspecified), the cytotoxicity at 10 µM worked out at 5.06%.

With `CC(c1ccc(F)cc1)N1CCN(Cc2nccn2C)CC1` (stereo unspecified), the cytotoxicity at 10 µM was -25.7%.

For the compound `C/C=C(\C)CN1C[C@@H](NC(=O)c2ccc(F)c(F)c2)C[C@H]1C(=O)NCC`, the cytotoxicity at 10 µM is 14%.

Regarding `Cc1cnn(C2CCCN(C(=O)c3ccnc(-n4ccnc4)c3)C2)c1` (stereo unspecified), the cytotoxicity at 10 µM is -1.88%.

`O=C(NCCn1ccnc1)N1CCCC1c1cccs1` (stereo unspecified): the cytotoxicity at 10 µM was -7.51%.

As to `CN1CCN(Cc2cccnc2)C(=O)C12CCN(CC1CCOC1)CC2` (stereo unspecified), the cytotoxicity at 10 µM is -106%.

`CC(C)OCCSc1nnnn1C1CCOCC1`: the cytotoxicity at 10 µM is -0.494%.

Regarding `CCc1ccccc1OCCN1CCC(NS(C)(=O)=O)CC1`, the cytotoxicity at 10 µM was -20.4%.

For `Fc1ccc(C(NCc2nnc(C3CC3)o2)C2CCC2)cc1` (stereo unspecified), the cytotoxicity at 10 µM was -48.1%.

As for `CCOCC(O)CN1CCN(C(=O)c2ccc(OC)cc2)CC1` (stereo unspecified), the cytotoxicity at 10 µM was 5.22%.

Regarding `Cc1nn(C)c(C)c1C1CCCN1C(=O)Cc1cn2ccsc2n1` (stereo unspecified), the cytotoxicity at 10 µM is -45.2%.

With `CCNc1cc2c(nn1)CCN(C(=O)C1Cc3ccccc3S1)C2` (stereo unspecified), the cytotoxicity at 10 µM is -1.4%.

As for `O=C(c1ccc2cc[nH]c2c1)N1CCC(Nc2cccnn2)CC1`, the cytotoxicity at 10 µM is -5.06%.

As for `CCN(C(=O)c1ccc2nnc(C3CCN(S(C)(=O)=O)C3)n2c1)C(C)C` (stereo unspecified), the cytotoxicity at 10 µM is -110%.

In the case of `O=C([C@@H]1CCO[C@@H]2CCN(Cc3ccsc3)C[C@@H]21)N1CCCC1`, the cytotoxicity at 10 µM is -81.4%.

`CC(Cc1cccc(F)c1)C(=O)NS(=O)(=O)c1ccc2c(c1)OCCO2` (stereo unspecified): the cytotoxicity at 10 µM was 9.83%.

Turning to `CN(C)CCN(C)S(=O)(=O)Cc1ccc(Br)cc1`, the cytotoxicity at 10 µM amounted to 0.936%.

As to `CNc1ncc(CN(C)Cc2cc(O)c3cccc(Cl)c3n2)cn1`, the cytotoxicity at 10 µM was found to be 7.05%.
